# Measured values reported in ChEMBL document CHEMBL3600357 (J Med Chem, 2015).
# Assays:
# SJSA-1 = assay: Inhibition of cell proliferation of human SJSA1 cells
# [1] = Equilibrium solubility in pH 6.8 buffer solution; format: physicochemical
# In short: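 High-throughput equilibrium solubility assay at pH 6.8.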
# [2] = Intrinsic clearance in rat liver microsomes; format: ADME; conditions: read-out: CLH
# [3] = Half life in rat liver microsomes; format: ADME
# Cytochrome P450 3A4 [4] = target: T1, Cytochrome P450 3A4 (Homo sapiens, UniProt P08684); assay: Time dependent inhibition of CYP3A4 (unknown origin); format: ADME
# [5] = target: Voltage-gated inwardly rectifying potassium channel KCNH2 (Homo sapiens, UniProt Q12809); assay: Inhibition of human ERG by radioligand binding assay
# [6] = Permeability in human Caco2 cells assessed as drug recovery during apical to basolateral transport; format: ADME, cell-based; conditions: Caco-2, read-out: Drug recovery
# [7] = Permeability from apical to basolateral side in human Caco2 cells; format: ADME, cell-based; conditions: Caco-2
# [8] = Permeability from basolateral to apical side in human Caco2 cells; format: ADME, cell-based; conditions: Caco-2
# [9] = Clearance in Sprague-Dawley rat at 1 mg/kg, iv; format: ADME, organism-based; conditions: in vivo
# In short: (§1)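 Sprague-Dawley rats. IV dose given as a solution in NMP:PEG200 (10:90); 3 mg/kg PO given as a suspension in CMC:water:Tween (0.5:99:0.5). AUC and Cmax dose-normalized to 1 mg/kg. Mean ± SD from four rats.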
# [10] = Terminal half life in Sprague-Dawley rat at 1 mg/kg, iv; format: ADME, organism-based; conditions: Sprague-Dawley, in vivo, read-out: beta t1/2 (converted); in short: as §1
# [11] = Volume of distribution at steady state in Sprague-Dawley rat at 1 mg/kg, iv; format: ADME, organism-based; conditions: Sprague-Dawley, in vivo, read-out: Vdss
# Rattus norvegicus [12] = assay: AUC in Sprague-Dawley rat at 1 mg/kg, iv; format: ADME, organism-based; conditions: in vivo; in short: as §1
# Rattus norvegicus [13] = assay: AUC in Sprague-Dawley rat at 3 mg/kg, po; format: ADME, organism-based; conditions: in vivo; in short: as §1
# [14] = Cmax in Sprague-Dawley rat at 3 mg/kg, po; format: ADME, organism-based; parameters: dose 3 mg/kg, route oral; conditions: in vivo; in short: as §1
# [15] = Tmax in Sprague-Dawley rat at 3 mg/kg, po; format: ADME, organism-based; conditions: in vivo
# Rattus norvegicus [16] = assay: Oral bioavailability in Sprague-Dawley rat at 3 mg/kg; format: ADME, organism-based; conditions: in vivo; in short: as §1
# [17] = Protein binding in Sprague-Dawley rat plasma by equilibrium dialysis method; format: ADME, cell-free; conditions: read-out: PPB
# In short: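 Rat plasma protein binding by rapid equilibrium dialysis (RED) in 100% plasma.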
# Cytochrome P450 3A4 [18] = target: T1, Cytochrome P450 3A4; assay: Time dependent inhibition of CYP3A4 in human liver microsomes; format: ADME
# [19] = Octanol water partition coefficient, logP of the compound; format: physicochemical
# [20] = Intrinsic clearance in human liver microsomes; format: ADME; conditions: read-out: CLH
# [21] = target: Tumour suppressor p53/oncoprotein Mdm2 (Homo sapiens, UniProt Q00987); assay: Inhibition of MDM2/p53 interaction (unknown origin) using biotinylated MDM2 and Cy5-p53 (18 to 26 amino acids) by TR-FRET assay; format: protein assay
# [22] = Intrinsic clearance in monkey liver microsomes; format: ADME, Macaca mulatta; conditions: rhesus monkey, read-out: CLH
# [23] = target: E3 ubiquitin-protein ligase Mdm2 (Canis lupus familiaris, UniProt P56950); assay: Inhibition of dog MDM2 by TR-FRET assay
# [24] = target: E3 ubiquitin-protein ligase Mdm2 (Mus musculus, UniProt P23804); assay: Inhibition of mouse MDM2 by TR-FRET assay
# [25] = Inhibition of rat MDM2 by TR-FRET assay
# Chain of Tumour suppressor p53/oncoprotein Mdm2 (P04637 whole entry, the tested form may be a part): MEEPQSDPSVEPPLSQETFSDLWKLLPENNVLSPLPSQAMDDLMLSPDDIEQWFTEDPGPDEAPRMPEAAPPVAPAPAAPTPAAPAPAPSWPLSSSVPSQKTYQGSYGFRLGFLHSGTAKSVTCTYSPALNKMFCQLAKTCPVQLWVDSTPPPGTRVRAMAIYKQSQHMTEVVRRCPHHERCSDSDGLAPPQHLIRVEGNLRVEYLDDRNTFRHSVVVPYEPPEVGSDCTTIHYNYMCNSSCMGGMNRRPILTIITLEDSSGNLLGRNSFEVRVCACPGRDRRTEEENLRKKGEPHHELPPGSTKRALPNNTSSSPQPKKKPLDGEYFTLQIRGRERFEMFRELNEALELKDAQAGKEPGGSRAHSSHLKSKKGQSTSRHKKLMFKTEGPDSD
# Chain of Tumour suppressor p53/oncoprotein Mdm2 (Q00987 whole entry, the tested form may be a part): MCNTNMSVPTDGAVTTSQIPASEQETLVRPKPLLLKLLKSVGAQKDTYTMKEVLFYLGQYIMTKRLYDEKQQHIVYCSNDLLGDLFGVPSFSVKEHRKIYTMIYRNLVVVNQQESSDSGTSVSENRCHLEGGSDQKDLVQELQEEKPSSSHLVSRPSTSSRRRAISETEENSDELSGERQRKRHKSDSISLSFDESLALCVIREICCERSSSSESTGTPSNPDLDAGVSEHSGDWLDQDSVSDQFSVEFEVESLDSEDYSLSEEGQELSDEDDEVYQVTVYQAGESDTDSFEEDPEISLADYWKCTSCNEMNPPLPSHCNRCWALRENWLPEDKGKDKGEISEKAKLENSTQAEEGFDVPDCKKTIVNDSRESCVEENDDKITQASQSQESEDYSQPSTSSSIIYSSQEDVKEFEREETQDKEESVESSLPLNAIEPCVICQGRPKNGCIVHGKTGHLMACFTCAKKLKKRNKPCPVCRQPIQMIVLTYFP
# Chain of Voltage-gated inwardly rectifying potassium channel KCNH2 (Q12809 whole entry): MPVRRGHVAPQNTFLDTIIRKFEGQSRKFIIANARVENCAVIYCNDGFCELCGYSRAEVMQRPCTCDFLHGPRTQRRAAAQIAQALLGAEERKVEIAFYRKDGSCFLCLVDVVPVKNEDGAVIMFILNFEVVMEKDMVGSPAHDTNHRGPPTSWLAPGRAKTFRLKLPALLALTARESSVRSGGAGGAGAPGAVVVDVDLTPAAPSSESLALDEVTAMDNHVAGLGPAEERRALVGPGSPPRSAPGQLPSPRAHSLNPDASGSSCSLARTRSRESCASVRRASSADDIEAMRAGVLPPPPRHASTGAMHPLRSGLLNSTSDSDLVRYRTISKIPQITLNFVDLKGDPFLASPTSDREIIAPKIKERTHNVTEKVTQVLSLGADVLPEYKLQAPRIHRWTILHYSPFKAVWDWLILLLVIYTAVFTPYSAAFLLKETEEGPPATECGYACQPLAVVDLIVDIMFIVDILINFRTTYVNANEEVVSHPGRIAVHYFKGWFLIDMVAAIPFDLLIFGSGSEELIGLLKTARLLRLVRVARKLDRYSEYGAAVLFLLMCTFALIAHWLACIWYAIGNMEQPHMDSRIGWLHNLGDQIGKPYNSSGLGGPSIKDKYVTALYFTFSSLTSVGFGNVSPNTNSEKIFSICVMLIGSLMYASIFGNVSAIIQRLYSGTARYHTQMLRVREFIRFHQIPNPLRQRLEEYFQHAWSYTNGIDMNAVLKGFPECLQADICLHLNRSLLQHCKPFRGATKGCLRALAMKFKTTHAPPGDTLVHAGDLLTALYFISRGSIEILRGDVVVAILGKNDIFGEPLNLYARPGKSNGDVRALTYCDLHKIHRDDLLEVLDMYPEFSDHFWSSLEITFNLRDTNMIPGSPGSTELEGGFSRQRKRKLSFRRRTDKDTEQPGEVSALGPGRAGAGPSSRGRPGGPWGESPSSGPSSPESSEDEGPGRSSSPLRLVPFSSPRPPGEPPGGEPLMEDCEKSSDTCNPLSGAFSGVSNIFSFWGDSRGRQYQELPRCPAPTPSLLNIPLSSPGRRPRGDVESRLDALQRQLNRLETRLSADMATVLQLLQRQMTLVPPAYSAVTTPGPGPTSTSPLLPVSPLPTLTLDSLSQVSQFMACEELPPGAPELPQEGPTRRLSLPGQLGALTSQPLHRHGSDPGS
# T1 sequence (P08684 whole entry): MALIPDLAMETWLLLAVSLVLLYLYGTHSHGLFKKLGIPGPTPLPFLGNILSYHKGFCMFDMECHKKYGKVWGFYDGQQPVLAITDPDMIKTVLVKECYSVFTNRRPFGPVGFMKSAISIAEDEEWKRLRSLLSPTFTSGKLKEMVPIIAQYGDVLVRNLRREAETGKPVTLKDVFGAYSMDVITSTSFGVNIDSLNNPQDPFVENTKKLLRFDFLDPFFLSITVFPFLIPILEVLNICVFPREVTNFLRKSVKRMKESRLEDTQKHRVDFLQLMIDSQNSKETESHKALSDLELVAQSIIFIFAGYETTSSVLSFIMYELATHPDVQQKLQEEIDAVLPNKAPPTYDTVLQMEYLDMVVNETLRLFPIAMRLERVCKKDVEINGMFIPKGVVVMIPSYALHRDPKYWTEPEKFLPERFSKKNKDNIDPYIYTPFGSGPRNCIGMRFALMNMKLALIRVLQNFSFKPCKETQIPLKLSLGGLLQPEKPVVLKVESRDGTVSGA
# Chain of E3 ubiquitin-protein ligase Mdm2 (Mus musculus, UniProt P23804) (P23804 whole entry): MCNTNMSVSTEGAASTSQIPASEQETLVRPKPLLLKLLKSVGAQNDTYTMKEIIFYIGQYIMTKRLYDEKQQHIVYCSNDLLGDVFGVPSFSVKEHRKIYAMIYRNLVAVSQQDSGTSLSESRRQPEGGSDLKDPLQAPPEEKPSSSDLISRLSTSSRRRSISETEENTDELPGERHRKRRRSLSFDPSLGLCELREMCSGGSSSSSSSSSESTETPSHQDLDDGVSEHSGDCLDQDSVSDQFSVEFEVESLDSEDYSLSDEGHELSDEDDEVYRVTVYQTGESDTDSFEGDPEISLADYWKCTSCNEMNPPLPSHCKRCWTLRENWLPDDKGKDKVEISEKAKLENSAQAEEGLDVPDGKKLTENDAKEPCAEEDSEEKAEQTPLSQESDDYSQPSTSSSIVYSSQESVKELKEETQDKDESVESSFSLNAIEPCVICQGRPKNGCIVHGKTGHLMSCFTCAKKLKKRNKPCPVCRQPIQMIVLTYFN
# Chain of E3 ubiquitin-protein ligase Mdm2 (Canis lupus familiaris, UniProt P56950) (P56950 whole entry): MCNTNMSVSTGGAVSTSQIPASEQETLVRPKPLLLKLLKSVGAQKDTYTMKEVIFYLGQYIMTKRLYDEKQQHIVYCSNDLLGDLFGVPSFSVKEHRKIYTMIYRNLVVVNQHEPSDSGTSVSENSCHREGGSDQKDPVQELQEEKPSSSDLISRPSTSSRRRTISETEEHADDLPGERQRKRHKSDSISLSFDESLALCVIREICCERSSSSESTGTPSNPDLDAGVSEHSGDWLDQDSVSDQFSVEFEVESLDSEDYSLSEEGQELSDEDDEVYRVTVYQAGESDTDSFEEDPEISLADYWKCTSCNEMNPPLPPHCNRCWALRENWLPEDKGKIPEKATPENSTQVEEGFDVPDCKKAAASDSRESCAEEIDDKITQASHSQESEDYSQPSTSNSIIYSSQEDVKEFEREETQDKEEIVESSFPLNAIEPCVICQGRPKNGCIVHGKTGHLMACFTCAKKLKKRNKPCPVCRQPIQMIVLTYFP
smiles,measurement,setting,value
CC[C@@H](C)Oc1cc2c(cc1OC)CC(=O)N(c1ccc(N(C)Cc3ccncc3)cc1)C2c1ccc(Cl)cc1 (stereo not given in full),GI50,SJSA-1,3.86 µM
CC[C@@H](C)Oc1cc2c(cc1OC)CC(=O)N(c1ccc(N(C)Cc3ccncc3)cc1)[C@H]2c1ccc(Cl)cc1,GI50,SJSA-1,1.21 µM
CC[C@@H](C)Oc1cc2c(cc1OC)CC(=O)N(c1ccc(N(C)Cc3ccncc3)cc1)[C@@H]2c1ccc(Cl)cc1,GI50,SJSA-1,29.6 µM
CC[C@@H](C)Oc1cc2c(cc1OC)CC(=O)N(c1ccc(N(C)CC3CCNCC3)cc1)C2c1ccc(Cl)cc1 (stereo not given in full),GI50,SJSA-1,1.09 µM
CC[C@@H](C)Oc1cc2c(cc1OC)CC(=O)N(c1ccc(N(C)C[C@H]3CC[C@H](N)CC3)cc1)C2c1ccc(Cl)cc1 (stereo not given in full),GI50,SJSA-1,2.85 µM
CC[C@@H](C)Oc1cc2c(cc1OC)CC(=O)N(c1ccc(N(C)C[C@H]3CC[C@H](N(C)C)CC3)cc1)C2c1ccc(Cl)cc1 (stereo not given in full),GI50,SJSA-1,1.13 µM
CC[C@@H](C)Oc1cc2c(cc1OC)CC(=O)N(c1ccc(N(C)C[C@H]3CC[C@H](N(C)C)CC3)cc1)[C@H]2c1ccc(Cl)cc1,GI50,SJSA-1,0.94 µM
same,solubility thermodynamic,[1],> 1000 µM
same,microsomal CLint,[2],5.6 µL/min/mg
same,half-life,[3],4.1 h
same,K,Cytochrome P450 3A4 [4],0.042 min⁻¹
same,IC50,[5],1.3 µM
same,recovery,[6],< 30%
same,Papp A→B,[7],0.08 ×10⁻⁶ cm/s
same,Papp B→A,[8],0.12 ×10⁻⁶ cm/s
same,clearance,[9],15 mL/min/kg
same,half-life,[10],19.1 h
same,Vd,[11],23.9 L/kg
same,AUC,Rattus norvegicus [12],1.574 µM·h
same,AUC,Rattus norvegicus [13],0.297 µM·h
same,Cmax,[14],17.6 nM
same,Tmax,[15],7 h
same,F,Rattus norvegicus [16],18%
same,fraction unbound,[17],< 0.01
COc1cc2c(cc1OC(C)C)[C@H](c1ccc(Cl)cc1)N(c1ccc(N(C)C[C@H]3CC[C@H](N(C)C)CC3)cc1)C(=O)C2,GI50,SJSA-1,0.71 µM
same,IC50,Cytochrome P450 3A4 [18],9.4 µM
same,logP,[19],> 4.2
same,microsomal CLint,[20],4.6 µL/min/mg
CCC(=O)N[C@H]1CC[C@H](CN(C)c2ccc(N3C(=O)Cc4cc(OC)c(O[C@H](C)CC)cc4[C@@H]3c3ccc(Cl)cc3)cc2)CC1,IC50,[21],0.02 µM
same,GI50,SJSA-1,4.96 µM
same,IC50,[5],> 30 µM
COc1cc2c(cc1OC(C)C)[C@H](c1ccc(Cl)cc1)N(c1ccc(N(C)C[C@H]3CC[C@H](N4CNC(=O)C4)CC3)cc1)C(=O)C2,IC50,[21],0.0017 µM
same,GI50,SJSA-1,0.6 µM
COc1cc2c(cc1OC(C)C)[C@H](c1ccc(Cl)cc1)N(c1ccc(N(C)C[C@H]3CC[C@H](N4CCNC(=O)C4)CC3)cc1)C(=O)C2,GI50,SJSA-1,0.35 µM
same,IC50,[5],16 µM
same,IC50,Cytochrome P450 3A4 [18],11.3 µM
same,logP,[19],5.3
same,microsomal CLint,[22],79.7 µL/min/mg
same,microsomal CLint,[20],3.4 µL/min/mg
same,half-life,[10],9.3 h
same,Vd,[11],8 L/kg
same,AUC,Rattus norvegicus [12],2.154 µM·h
same,AUC,Rattus norvegicus [13],1.018 µM·h
same,Cmax,[14],74.6 nM
same,F,Rattus norvegicus [16],49%
same,fraction unbound,[17],< 0.01
COc1cc2c(cc1OC(C)C)[C@H](c1ccc(Cl)cc1)N(c1ccc(N(C)C[C@H]3CC[C@H](N(C)C)CC3)nc1)C(=O)C2,IC50,[21],0.0016 µM
same,IC50,Cytochrome P450 3A4 [18],5 µM
same,logP,[19],> 6.3
same,microsomal CLint,[20],78.3 µL/min/mg
COc1cc2c(cc1OC(C)C)[C@H](c1ccc(Cl)cc1)N(c1ccc(N(C)C[C@H]3CC[C@H](N4CC(=O)N(C)C4)CC3)nc1)C(=O)C2,IC50,[21],0.0114 µM
same,IC50,Cytochrome P450 3A4 [18],13.2 µM
same,logP,[19],4.4
same,microsomal CLint,[22],224 µL/min/mg
same,microsomal CLint,[20],157 µL/min/mg
COc1cc2c(cc1OC(C)C)[C@H](c1ccc(Cl)cc1)N(c1ccc(N(C)C[C@H]3CC[C@H](N4CCN(C)C(=O)C4)CC3)nc1)C(=O)C2,IC50,Cytochrome P450 3A4 [18],> 20 µM
same,logP,[19],4.8
same,microsomal CLint,[22],279 µL/min/mg
same,microsomal CLint,[20],151 µL/min/mg
COc1cc2c(cc1OC(C)C)[C@H](c1ccc(Cl)cc1)N(c1ccc(N(C)C[C@H]3CC[C@H](N4CCN(C)C(=O)C4)CC3)cn1)C(=O)C2,IC50,Cytochrome P450 3A4 [18],> 20 µM
same,logP,[19],4.6
same,microsomal CLint,[22],355 µL/min/mg
same,microsomal CLint,[20],156 µL/min/mg
COc1cc2c(cc1OC(C)C)[C@H](c1ccc(Cl)cc1)N(c1cnc(N(C)C[C@H]3CC[C@H](N4CCN(C)C(=O)C4)CC3)cn1)C(=O)C2,IC50,Cytochrome P450 3A4 [18],> 20 µM
same,logP,[19],4.6
same,microsomal CLint,[22],420 µL/min/mg
same,microsomal CLint,[20],220 µL/min/mg
COc1ccc(C2=N[C@@H](c3ccc(Cl)cc3)[C@@H](c3ccc(Cl)cc3)N2C(=O)N2CCNC(=O)C2)c(OC(C)C)c1 [NUTLIN-3],Ki,[23],0.0105 µM
same,Ki,[24],0.0199 µM
same,Ki,[25],0.0126 µM
